Source: article PMC8546901 (Chembiochem : a European journal of chemical biology, 2021)
Numbering of substitutions follows the chain as printed.

Assays:
[1] = biological target: T1, RGS17-RH C117S (Homo sapiens, UniProt Q9UGC6, C117S); assay: 1H-15N HSQC NMR binding to RGS17-RH C117S mutant; conditions: 1H-15N HSQC with RGS17-RH C117S mutant
T1 sequence (Q9UGC6 72-206 C117S): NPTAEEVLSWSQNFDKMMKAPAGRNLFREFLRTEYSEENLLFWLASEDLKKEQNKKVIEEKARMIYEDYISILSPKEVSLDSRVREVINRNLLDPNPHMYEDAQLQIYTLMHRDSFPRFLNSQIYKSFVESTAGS
Method in brief: (§1)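 ¹⁵N-labelled RH domains (wild-type RGS4, or RGS17 with the C117S point mutation) were expressed in E. coli BL21-CodonPlus(DE3)-RIPL in M9 medium with 1 g/L ¹⁵NH₄Cl. The His₆ tag was removed with TEV protease, and protein was purified by Ni-IMAC and size exclusion. ¹H-¹⁵N HSQC spectra were recorded with fragment at 1 mM in 1% DMSO and overlaid on 1% DMSO control spectra.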

[2] = biological target: T2, RGS17-RH GAP activity towards Gαi1 (R178M, A326S) (Homo sapiens, UniProt Q9UGC6); assay: Malachite green GAP activity assay; format: biochemical; conditions: 1 mM fragment, 4.5 μM RGS17-RH
T2 sequence (Q9UGC6 72-206): T1 sequence (Q9UGC6 72-206 C117S) with S46C
Method in brief: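 Free phosphate from GTP hydrolysis was detected colorimetrically with malachite green. Final concentrations were 300 μM GTP, 4.5 μM tag-free RGS17-RH and 1 mM fragment. Mean of n=3 independent experiments ± SEM.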

[3] = biological target: T3, RGS17-RH (Homo sapiens, UniProt Q9UGC6); assay: Differential scanning fluorimetry; format: binding; conditions: 1 mM fragment, 10 μM RGS17-RH
T3 sequence (Q9UGC6 72-206): T1 sequence (Q9UGC6 72-206 C117S) with S46C
Method in brief: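 10 μM RGS17-RH was incubated 30 min at ambient temperature with 1 mM fragment or DMSO control. 2X Sypro Orange was then added, and fluorescence was recorded from 20 to 80 °C. Tm was calculated from the melt curves. Mean of n=3 ± S.E.M.; one-way ANOVA with multiple comparisons.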

[4] = biological target: T3, RGS17-RH; assay: 1H-15N HSQC NMR fragment titration, chemical shift perturbation KD; format: binding; conditions: calculated from KD and number of heavy atoms
Method in brief: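 100 μM ¹⁵N-RGS17-RH was titrated with fragment from 100 μM up to its solubility limit (generally 2–10 mM) in phosphate buffer, pH 7.6, and ¹H-¹⁵N HSQC spectra were recorded. CSP was taken as the distance between control and treated peak centres. Per-residue KD came from a quadratic binding fit and was averaged over residues. LE = (−2.3039·R·T/HA)·log(KD).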

[5] = biological target: T4, RGS4-RH (Homo sapiens, UniProt P49798); assay: 1H-15N HSQC NMR binding to RGS4-RH; conditions: 1H-15N HSQC with RGS4-RH
T4 sequence (P49798 51-179): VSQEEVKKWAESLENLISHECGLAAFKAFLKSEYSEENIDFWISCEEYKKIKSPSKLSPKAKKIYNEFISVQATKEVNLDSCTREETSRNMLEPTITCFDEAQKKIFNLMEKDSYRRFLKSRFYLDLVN
Method in brief: as §1

[6] = biological target: T3, RGS17-RH; assay: DACM cysteine labeling of RGS17-RH after pre-incubation; format: biochemical; conditions: 10-fold molar excess compound (20 μM) over 2 μM RGS17-RH, 30 min pre-incubation
Method in brief: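 RGS17-RH, or buffer alone, was pre-incubated 30 min at ambient temperature with compound (final 2 μM protein, 20 μM compound; NEM as comparator). The buffer was 20 mM K₂HPO₄, 100 mM NaCl, 2 mM NaN₃, pH 7.6. DACM was then added, and fluorescence (ex 385/em 440 nm) was read for 1,000 s. Slopes were normalised to no-protein (0%) and protein without compound (100%). Mean of n=3 ± S.D.; one-way ANOVA.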

| RGS C117S Binding [1] | L.E. (ligand efficiency) [4] | RGS4 Binding [5] | Compound | effect on melting temperature of RGS17-RH (in words) [3] | other results |
| --- | --- | --- | --- | --- | --- |
| Yes | 0.31 | Yes | Oc1ccc(Sc2ccc(O)cc2)cc1 [Fragment 4] | melting temperature could not be accurately determined | inhibition of RGS17-RH GAP activity ([2]; 300 μM GTP): ~20% |
|  | 0.23 |  | CSc1cc(-c2ccc(F)cc2)[nH]n1 [Fragment 5] |  | RGS C117S Binding ([1]; listed as 5): No; RGS C117S Binding ([1]; listed as fragment 5): did not bind; RGS4 Binding ([5]; listed as 5): No; RGS4 Binding ([5]; listed as fragment 5): did not bind |
| Yes | 0.25 | Yes | OCCCCn1cnc2cc(Cl)c(Cl)cc21 [Fragment 6] | not statistically significant | inhibition of RGS17-RH GAP activity (in words) ([2]; one-way ANOVA): lack of appreciable RGS17-RH GAP inhibition |
| Yes | 0.25 | Yes | OCCCCCOc1ccc(Cl)cc1 [Fragment 7] |  |  |
|  |  |  | CCN1C(=O)C=CC1=O [N-ethyl maleimide (NEM), N-ethyl maleimide, reference compound] |  | DACM labeling of RGS17-RH after pre-incubation [6]: decreased DACM labeling |
